Laboratory results reported in ChEMBL document CHEMBL4513216, “Probing the Open Global Health Chemical Diversity Library for Multistage-Active Starting Points for Next-Generation Antimalarials” (ACS Infect Dis, 2020).

Test: Toxicity liver stage against HepG2, at 10uM
Type: cell-based
Set-up: test concentration 10 uM, cell line HepG2-A16-CD81EGFP
Conditions: human, HepG2-A16-CD81EGFP cells; read-out: INHIBITION
Summary of the method: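 Uninfected HepG2-A16-CD81EGFP cells, 3 × 10^3 per well, 1536-well, plated on prespotted compound at 10 μM final, parasite-free screening media added to match infected plates; puromycin 10 μM positive, DMSO 0.5% negative; run in parallel with 48 h PbLuc assay at 37 °C, 5% CO2; viability by CellTiter-Glo luminescence, normalized to controls.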

| SMILES | cytotoxicity at 10 µM |
| --- | --- |
| CCC1(CC)Cc2ccccc2-c2nc(CN(C)C)nc(O)c21 | -8.95% |
| CCOC(=O)C1CC2(CCCCC2)N2CCC(=O)N12 (centres undefined) | 2.63% |
| C[C@@H](CO)NC(=O)c1ccc2nc(NS(C)(=O)=O)sc2c1 | 6.84% |
| CCOCC(=O)NCC(Cc1cccc(F)c1)N1CCCCC1=O (centres undefined) | -1.89% |
| CNC(=O)CN1CCC(c2nn(C)c(=O)n2-c2ccccc2)CC1 | -14% |
| COC(=O)c1sccc1S(=O)(=O)N1CCC(Oc2cnccn2)CC1 | 9.32% |
| COC[C@@H]1CCC[C@]12CN(S(=O)(=O)c1cccs1)CCO2 | -5.73% |
| O=C(Cc1ccccc1)N1CC[C@@H]2CNS(=O)(=O)[C@@H]2CC1 | -9.88% |
| Cn1cccc1C(=O)N1CC[C@H]2[C@@H]1CCC(=O)N2CC1CC1 | -11.1% |
| NC(=O)c1ccc2c(c1)nc1n2CCN(Cc2cccnc2)C1 | 10.3% |
| O=C(O)c1ccc2ccc(N3CCN(CC4CC4)CC3)n2c1 | 7.25% |
| CNc1cc(C)nc(C2COCCN2Cc2csc(C)n2)n1 (centres undefined) | 1.45% |
| CC(C)Cn1nc(-c2ccc(C(=O)O)cc2)cc1-c1ccc(F)cc1 | 8.88% |
| COc1ccc(S(=O)(=O)N2CCC[C@@H]3CN(C(=O)C4CC4)C[C@@H]32)cc1 | 14.7% |
| CCCN1C[C@H](NC(=O)c2ccccc2F)[C@@H](c2ccc(OC)cc2)C1 | -41.8% |
| N[C@@H]1CCC[C@@H](Oc2ccc(F)cc2Oc2ccccc2)[C@@H]1O | -7.39% |
| OC1(Cn2ccc3ncccc32)CCN(Cc2cc(F)cc(F)c2)CC1 | -5.41% |
| COCC(=O)N1CCC(c2cccc(Cc3ccc(F)cc3)n2)CC1 | 10.3% |
| COc1ccccc1Cc1nnc(SCCS(C)(=O)=O)o1 | 5.89% |
| CCC(=O)c1cccc(S(=O)(=O)NC(C)C#N)c1 (centres undefined) | 3.73% |
| COc1cccc2c1CCCCN2C(=O)c1oc(C)nc1C | 3.3% |
| c1cnnc(N2CCCC(NCc3cccc4c3OCO4)C2)c1 (centres undefined) | 2.97% |

| SMILES | cytotoxicity at 10 µM |
| --- | --- |
| CS(=O)(=O)Cc1noc(CN(Cc2ccco2)c2ccccc2)n1 | -8.3% |
| CNS(=O)(=O)c1ccc(CNC(=O)C2CCCO2)cc1 (centres undefined) | 2.45% |
| Cc1cc(CNCC2(O)CCOCC2)ccc1Br | -0.378% |
| Cn1cc(C2CN(C(=O)Cc3coc(-c4ccccc4)n3)CCO2)cn1 (centres undefined) | -12.4% |
| O=C(c1cccnc1O)N1CCN(Cc2ccccc2F)CC1 | 5.57% |
| CC(C#N)CSc1ccccc1NCC(=O)NC1CCCCC1 (centres undefined) | 9.37% |
| O=C(Nc1cccc(CN2CCOC2=O)c1)N1CCCC1 | -3.54% |
| CCCC1CCCN(C(=O)Nc2ccc(F)c(C(N)=O)c2)CC1 (centres undefined) | -2.27% |
| CSCCC(=O)N1CCCC1c1nnc2n1CCCCC2 (centres undefined) | -5.79% |
| CCc1nnc2n1CCN(C(=O)c1cnn(C)c1C1CC1)C2 | -6.93% |
| CC(C)S(=O)(=O)CC(=O)N(Cc1ccsc1)c1ccccc1 | -5.24% |
| CN1CCN(CCCN(C)S(=O)(=O)CC2CCCCC2)CC1 | -10.1% |
| CC(Cn1cccn1)C(=O)N1CCC(Nc2cccnn2)CC1 (centres undefined) | -9.28% |
| CCc1[nH]n(C)c(=N)c1-c1ccc2c(c1)OCO2 | -45.1% |
| Cc1ccc2cc(C(=O)N3CCS(=O)(=O)CC3)[nH]c2c1 | -56.3% |
| Cc1nc(CN(CCS(C)(=O)=O)C(C)C)cs1 | -44.2% |
| O=C(CN1CCN(CCO)CC1)NCc1ccc(Cl)s1 | 9.3% |
| Cc1ccc(CNC(=O)CN(C)CC2CCN(CCO)CC2)s1 | 9.83% |
| COCCOC1CCN(C(=O)NCc2cc(C)oc2C)CC1 | -4.23% |
| Cc1c(C(=O)NS(=O)(=O)c2ccsc2)cnn1CC(C)C | 11.6% |
| O=C(CC1CC1)N[C@@H]1CN(C(=O)c2cccs2)C[C@@H]2CCCO[C@@H]21 | -113% |
| CC(C)N1C(=O)C[C@H]2[C@@H]1CCN2C(=O)c1ccco1 | -99% |

| SMILES | cytotoxicity at 10 µM |
| --- | --- |
| CCS(=O)(=O)NCC1Cn2nnc(-c3ccccc3)c2CO1 (centres undefined) | -75.4% |
| Cc1ccc2c(n1)N(CCN(C)C)CCN(C(=O)c1ccco1)C2 | -65.8% |
| CCOCC1CN(C(=O)Cc2ccccn2)Cc2cnn(CC)c21 (centres undefined) | -68.9% |
| O=C1CCc2cc(NC(=O)N3CCCN(Cc4cccs4)CC3)ccc21 | -11.1% |
| CN1CCC(N2CCC(CN(Cc3ccncc3)C3CCC3)CC2)CC1 | -7.19% |
| Cc1nc2cc(CNC(=O)C3CC(=O)N(C4CCCC4)C3)ccc2n1C (centres undefined) | -2.37% |
| CCCc1nnc(NC(C)c2ccc3c(c2)OCCO3)o1 (centres undefined) | 0.965% |
| CCN1CC(C(=O)N2CCc3cc(C(N)=O)n(C)c3C2)CCC1=O (centres undefined) | -44.6% |
| COc1cccc2c1OCC(NCc1cnn(-c3ccccc3F)c1)C2 (centres undefined) | 1.68% |
| Cc1ccc(N2CCN(C3CCc4ccccc4C3)CC2)nn1 (centres undefined) | -0.75% |
| CC(C)NS(=O)(=O)c1cc(C(=O)O)cc(-c2ccccc2C#N)c1 | -3.73% |
| Cc1ccccc1C(C(=O)N(C)CCc1cn[nH]c1)N(C)C (centres undefined) | -5.86% |
| CCSc1ccc(C(=O)N2CC[C@](O)(CC)[C@H](O)C2)s1 | -7.17% |
| CN(C)c1nc2c(c(=O)[nH]1)Cc1ccccc1OC2 | -104% |
| CCOc1ccc2[nH]c(=O)c(CN(C)CCc3cn[nH]c3)cc2c1 | 25.9% |
| Cc1ccccc1SC1CCN(C(=O)CCCS(N)(=O)=O)CC1 | -7.76% |
| CCCN1CCN(C(=O)c2cc[nH]n2)[C@H]2CS(=O)(=O)C[C@H]21 | 2.29% |
| Cn1cc(C2=CCN(CCCOc3ccc(C(N)=O)cc3)CC2)cn1 | 6.39% |
| CC(C)c1cc(N2CCC(N(C)C)C2)n2nccc2n1 (centres undefined) | -0.869% |
| Cn1c(=O)oc2ccc(NC(=O)N3CCOCC3)cc21 | -5.09% |
| CC(C)(C)c1cn(C2CCN(C(=O)c3cncnc3)CC2)nn1 | 13% |
| CCCC(=O)NCC1CCCN(Cc2cc(C)c(C)o2)C1 (centres undefined) | 8.82% |

| SMILES | cytotoxicity at 10 µM |
| --- | --- |
| Cc1nc[nH]c1CNC1CC(=O)N(CCc2cccc(Cl)c2)C1 (centres undefined) | -135% |
| CC(C)N(C(=O)c1ccccc1-c1nc2c([nH]1)CCNC2)C(C)C | -45% |
| COc1cccc(-c2cccc(N3CCC(N[C@@H]4CCOC4)CC3)c2)c1 | -12.7% |
| O=C1CN(Cc2cn(CC3CCCN(C4CCSCC4)C3)nn2)CCN1 (centres undefined) | -49.3% |
| CC(C)n1ccnc1CNC(=O)c1cccc(CCC(C)(C)O)c1 | -36.4% |
| CN1CCCC1CCn1ccnc1-c1nc2ccccc2[nH]1 (centres undefined) | 5.47% |
| COc1cccc(-c2n[nH]c3c2CN(C(=O)c2cccc(=O)[nH]2)CC3)c1 | -5.66% |
| CCN1CCCC1CN(Cc1ccoc1)CC1CCN(CCOC)CC1 (centres undefined) | -2.64% |
| Cc1ncc(CN2CCC(n3cc(-c4ccc(F)cc4)nn3)CC2)cn1 | 5.48% |
| CN1CC2(CCN(Cc3ncc[nH]3)CC2)CC1=O | -1.52% |
| Cc1cc(-c2n[nH]c3c2CN(S(=O)(=O)c2ccsc2)CC3)c(C)o1 | -15.8% |
| CCCN(CCOC)c1nc(C)nc2sccc12 | -134% |
| Oc1ccc(-c2c(-c3ccccc3)ncn2C2CCNC2)cc1 (centres undefined) | -45.3% |
| CC(C)c1nc(C2CCCN2Cc2ccncc2Cl)no1 (centres undefined) | -2.83% |
| Cc1[nH]ncc1C(=O)N1CCCN(Cc2nccn2C(C)C)CC1 | -6.33% |
| COc1cccc2cc(CNC(=O)N3CCC(N4CCCC4)C3)oc12 (centres undefined) | -2.69% |
| CN(C(=O)Cc1cccs1)C1CCN(c2ccccn2)CC1 | -3.54% |
| CC(Oc1ccccc1)C(=O)N1CCCN(Cc2nccn2C)CC1 (centres undefined) | 0.471% |
| Cn1ncc2c(=O)[nH]c(CN(Cc3ccco3)C3CCCC3)nc21 | 20.8% |
| CC(C)N(C)S(=O)(=O)N(C)Cc1ccc2c(c1)OCO2 | -0.0868% |
| Cc1cc(CN(C)C2CCCN(Cc3noc(C4CC4)n3)C2)no1 (centres undefined) | -10.8% |
| CCc1c(C(=O)N2CCN(CC(N)=O)CC2)cnn1C(C)(C)C | -1.77% |

| SMILES | cytotoxicity at 10 µM |
| --- | --- |
| Cn1cnc2c1CCN(Cc1nc(COc3ccc(F)cc3)no1)C2 | -7.22% |
| COc1ccc(-c2noc(CNC(C)Cn3cccn3)n2)c(OC)c1 (centres undefined) | -0.144% |
| O=C(c1ccc[nH]1)N1CCCC(c2cc(C(F)(F)F)[nH]n2)C1 (centres undefined) | 2.04% |
| Cc1csc(CNC(=O)N(C)Cc2cnn(C)c2)n1 | -1.57% |
| Cc1nc(C)n(CC2CN(CCOc3ccccc3F)CCO2)n1 (centres undefined) | -1.44% |
| CC(C)C(NC(=O)Cn1ccc(=O)n(C)c1=O)c1ccc(F)cc1 (centres undefined) | -9.9% |
| Clc1ccc(OCCCN2CCN(c3cnccn3)CC2)cc1 | -8.11% |
| CCc1nc(CN2CCCN(C(=O)COCC3CC3)CC2)cs1 | -5.2% |
| Cc1noc([C@@H]2C[C@H]3OCC[C@H]3N(Cc3sccc3C)C2)n1 | -69.1% |
| CCS(=O)(=O)NC[C@]12COC[C@H]1CN(Cc1ccsc1)C2 | 6.37% |
| CCOc1ncnc2c1CCN(C(=O)c1ccncc1F)CC2 | -76.6% |
| Cc1ccc(N2CCC3(CCCN3Cc3ccn(C)n3)CC2)nn1 | 11.6% |
| CNC(=O)COC1COC2(CCN(c3ccc(C)nn3)CC2)C1 (centres undefined) | -0.419% |
| Cc1cncc(C(=O)N2CC[C@@]3(C[C@H](NS(C)(=O)=O)CCO3)C2)c1 | -73.6% |
| COCCN1CCC2(CC1)CC(NCc1cncn1C)c1ccccc12 (centres undefined) | -8.13% |
| c1ccc(OCC2C[C@@H]3[C@@H](C2)OCCN3Cc2ccoc2)nc1 (some centres undefined) | -0.514% |
| CN1CCN(C2COC3(CCN(Cc4ccsc4)CC3)C2)CC1 (centres undefined) | -77.1% |
| c1coc(CN2CC[C@H]3O[C@@H](COCC4CC4)CC[C@H]32)c1 | -137% |
| Cc1ccc(CN2CCc3onc(C(=O)NCCN(C)C)c3C2)o1 | 5.9% |
| CCS(=O)(=O)NC[C@]12COC[C@H]1CN(Cc1ccncc1)C2 | 6.01% |
| Cc1c(C2N3CC4(C(C)C)CN2CC(C(C)C)(C3)C4=O)[nH]c(=O)[nH]c1=O (centres undefined) | 8.71% |
